Bioassay records from PubChem.
Only some compounds are listed: those with a hit (about 4.2% of all), similar ones and a draw of the others.
AI-2 QS modul = modulators of Vibrio harveyi AI-2 quorum sensing system; AID 2094; activity change, % at 7.5 µM; Vibrio harveyi JMH597 AI-2 luminescence/OD600 ratio, 9 h; stronger effect = lower value; strain lacks LuxN and CqsS sensors; 0 = neutral-control median; 0.4% of 300,000 active; in the data active means activity change below about -75%, passing the limit was not always enough; inconclusive means no clear call, values can overlap the other calls;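 further: luminescence divided by OD600 gain over 9 h not by final OD600 alone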
KCNQ1 pot = potentiates or activates the human KCNQ1 potassium channel. 0.35% of 310,000 active. CHO-K1 KCNQ1, thallium flux FluxOR fluorescence; stronger effect = higher value. B-score at 10 µM;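 active means fluorescence ratio B-score, a plate-corrected score, at least three library SD, with initial intensity B-score within 5 SD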
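System: Stable KCNQ1 CHO-K1 line | Incubation: 90 min dye loading and 20 min compound exposure, both at room temperature | Measure: Ratio B score | Medium: Assay buffer for compound exposure, DMSO matched across wells | Compound dosing: Single-concentration screen | Probe or stimulus: K+/Tl+ depolarizing stimulus | Measured by: Kinetic FluxOR fluorescence, 10 s baseline plus 110 s post-stimulus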
hERG protect = shields human hERG channel from block by proarrhythmic agents; Q12809; activation (rescue from dofetilide block), less the hit threshold, % at 10 µM; CHO-hERG, FluxOR thallium flux, dofetilide IC70 present; 0.51% of 310,000 active;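 active means activation above the mean of controls blocked by dofetilide plus 5 SD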;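 further: thallium influx through hERG after potassium depolarization seen as dye fluorescence rise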
Cl transport mod = modulates chloride dependent transport by human KCC2; 2.2% of 190,000 active; Q9H2X9; KCC2 cells, thallium flux FluoZin-2 fluorescence; B-score of Tl+ flux slope (higher = more flux/activation; lower = inhibition) at 10 µM;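 active means thallium flux slope and its plate-corrected score both differing from the plate sample mean at a set confidence after two filtering rounds, in either direction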;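 further: slope of fluorescence scaled to starting intensity during 10 to 20 s after thallium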
Target sequence (Q9H2X9 whole entry, looked up): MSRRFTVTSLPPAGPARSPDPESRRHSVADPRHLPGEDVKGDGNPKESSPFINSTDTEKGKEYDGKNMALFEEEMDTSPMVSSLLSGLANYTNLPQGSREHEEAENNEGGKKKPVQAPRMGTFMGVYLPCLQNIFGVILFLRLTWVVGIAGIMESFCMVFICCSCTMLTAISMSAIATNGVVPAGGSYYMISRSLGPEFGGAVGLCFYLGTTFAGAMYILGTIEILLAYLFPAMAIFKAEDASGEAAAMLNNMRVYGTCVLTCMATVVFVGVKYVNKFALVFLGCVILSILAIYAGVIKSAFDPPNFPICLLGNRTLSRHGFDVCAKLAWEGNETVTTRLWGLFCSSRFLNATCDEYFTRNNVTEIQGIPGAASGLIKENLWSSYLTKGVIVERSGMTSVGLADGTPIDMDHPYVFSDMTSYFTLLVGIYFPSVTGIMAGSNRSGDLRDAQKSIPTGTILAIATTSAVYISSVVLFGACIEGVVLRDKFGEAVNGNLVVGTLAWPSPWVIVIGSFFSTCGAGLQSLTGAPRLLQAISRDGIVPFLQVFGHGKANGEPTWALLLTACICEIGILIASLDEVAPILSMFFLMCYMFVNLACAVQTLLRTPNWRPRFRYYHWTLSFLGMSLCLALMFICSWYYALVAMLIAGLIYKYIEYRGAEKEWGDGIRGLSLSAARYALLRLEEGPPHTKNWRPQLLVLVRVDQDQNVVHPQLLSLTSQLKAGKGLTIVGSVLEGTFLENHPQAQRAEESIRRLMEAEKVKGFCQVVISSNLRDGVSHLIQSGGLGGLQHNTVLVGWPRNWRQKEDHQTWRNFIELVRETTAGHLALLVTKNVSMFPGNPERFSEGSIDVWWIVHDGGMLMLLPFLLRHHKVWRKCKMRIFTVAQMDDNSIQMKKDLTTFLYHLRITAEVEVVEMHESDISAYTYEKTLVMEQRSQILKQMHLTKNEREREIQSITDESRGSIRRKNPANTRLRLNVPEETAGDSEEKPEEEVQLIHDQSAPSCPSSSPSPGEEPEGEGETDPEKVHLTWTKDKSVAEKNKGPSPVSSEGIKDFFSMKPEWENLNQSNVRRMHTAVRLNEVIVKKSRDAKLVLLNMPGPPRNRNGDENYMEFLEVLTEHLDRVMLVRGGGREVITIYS
Mot1-301 SUMO = inhibitors of SUMOylation pathway: yeast Mot1-301 growth rescue | S. cerevisiae Mot1-301 growth rescue, ATP luminescence, 38.5C; percent above DMSO median, 100 means doubled | growth rescue, % at 18.8 µM | 1% of 320,000 active | AID 2716;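 active means every valid replicate shows activation above 250% relative to neutral control wells; inactive means the rest, any valid replicate at or below 250%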
KCNQ1 inh = blocks the human KCNQ1 potassium channel; CHO-K1 KCNQ1, FluxOR thallium flux fluorescence; stronger effect = higher value; B-score at 10 µM; 1.3% of 310,000 active;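 active means compounds whose thallium flux B-score, printed positive for inhibition, exceeds three library SD while starting fluorescence stays within three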;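 further: channel opened by potassium depolarization with thallium stimulus after 20 min compound exposure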
KCC2 sec1 = KCC2 (human) modulation, secondary assay | shares compounds with Cl transport mod | HEK293-KCC2, thallium flux, FluoZin2 fluorescence; stronger effect = higher value | 15% of 3,700 active | AID 1713 | normalised thallium flux (F/F0 slope) at 10 µM;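 active means thallium flux slope above the same plate's solvent-only control mean plus 3 SD; inconclusive means the two replicate wells disagree; inactive means no significant difference from solvent-only control wells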
KCC2 bumet counter = bumetanide-insensitive thallium flux in KCC2 cells with ouabain, counter-screen. shares compounds with Cl transport mod. 49% of 3,700 active. HEK293-KCC2 + bumetanide/ouabain, thallium flux FluoZin2; stronger effect = higher value. normalized thallium flux at 10 µM. AID 1714;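 active means thallium entry rate above the same plate's blocked-transporter control wells by more than 3 SD; inconclusive means the two repeat wells disagree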;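 further: raw slope of fluorescence over initial fluorescence between 10 and 20 s after thallium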
KCC2 secondary2 = confirmation of human KCC2 transport modulators; shares compounds with Cl transport mod; AID 1715; HEK293-KCC2, thallium flux FluoZin2 fluorescence; actives lie on both sides; F/F0 rise rate, 10–20 s post-thallium; normalized thallium flux at 10 µM; 23% of 3,700 active;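 active means thallium flux slope more than 3 SD above or below the plate's solvent-only control mean, mostly below; inconclusive means the two repeat wells disagreed; inactive means no significant shift from solvent-only controls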
HEK293 Tl flux = counter-screen for KCC2 modulators: effect in parental HEK293 cells. thallium flux FluoZin2, ouabain; baseline-ratio fluorescence slope, 10–20 s after thallium. 46% of 3,700 active. shares compounds with Cl transport mod. thallium flux rate (normalised fluorescence) at 10 µM;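 active means thallium flux rate significantly above the same plate's solvent-only control wells, beyond their mean plus 3 SD; inconclusive means the two replicate wells gave conflicting results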
KCC2 ouabain = confirmation of human KCC2 modulators with ouabain. HEK293-KCC2, thallium flux FluoZin2 fluorescence; bidirectional: low = inhibitor, high = activator. shares compounds with Cl transport mod. raw Tl+ flux slope (below DMSO = inhibition, above = activation) at 10 µM. 48% of 3,700 active;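 active means thallium flux slope beyond 3 SD from same-plate DMSO control mean in most replicates, usually higher, sometimes lower; inconclusive means repeat tests gave conflicting results; inactive means no significant difference from controls in most replicates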;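 further: slope of initial-normalized fluorescence between seconds 10 and 20 after thallium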
HEK counter2 = counter-screen for KCC2 modulators: effect in parental HEK293 cells | shares compounds with Cl transport mod | thallium flux FluoZin-2 fluorescence slope | thallium flux slope at 10 µM | 33% of 3,700 active | AID 1718;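 active means thallium flux slope above the same plate's solvent-control mean plus 3 SD in both duplicate wells; inconclusive means duplicate wells that disagreed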;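 further: run without ouabain in cells lacking the KCC2 cotransporter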
Large screens that a line does not name were inactive (follow-up assays come after a bar, where shown).

Cc1ccccc1NC(=O)C1CCN(S(=O)(=O)c2ccc3c(c2)NC(=O)C(C)S3)CC1 (configuration not stated)	none (no result: Cl transport mod)
COc1ccc(-c2nc(S(=O)(=O)c3ccccc3)c(NCCCN3CCOCC3)o2)cc1	none (no result: AI-2 QS modul, KCNQ1 pot, hERG protect, Cl transport mod, KCNQ1 inh)
Cc1ccc(C)c(OCc2cc(C(=O)N3CCN(C(=O)c4ccco4)CC3)no2)c1	none (no result: Cl transport mod)
CCCn1c(N2CCC(Cc3ccccc3)CC2)nc2c1c(=O)[nH]c(=O)n2C	none (no result: Cl transport mod) | KCC2 sec1 inactive | KCC2 bumet counter inactive | KCC2 secondary2 inconclusive | HEK293 Tl flux inconclusive | KCC2 ouabain 0.016 | HEK counter2 inactive
O=C(Oc1ccc2c(=O)c(Cl)coc2c1)c1cccnc1	none
CC(C)CC(=O)NC(=S)Nc1ccc(N2CCCC2)c(Cl)c1	none
NS(=O)(=O)c1ccc(N2CCN(C(=O)c3ccco3)CC2)nc1	none (no result: AI-2 QS modul, KCNQ1 pot, hERG protect, Cl transport mod, KCNQ1 inh)
O=C(NC1CCCC1)c1ccccc1OCc1ccccc1	Cl transport mod -3.64 (no result: Mot1-301 SUMO) | KCC2 sec1 inactive | KCC2 bumet counter inconclusive | KCC2 secondary2 inactive | HEK293 Tl flux 0.00474 | KCC2 ouabain 0.0152 | HEK counter2 inactive
C/C(=N/NC(=O)c1ccncc1)c1ccc(NC(=O)c2ccccc2)cc1	none (no result: Cl transport mod)
N#Cc1c(-c2ccccc2Cl)cc(-c2ccccc2)[nH]c1=S	Cl transport mod 17.1 | KCC2 sec1 0.0152 | KCC2 bumet counter 0.028 | KCC2 secondary2 inactive | HEK293 Tl flux 0.0225 | KCC2 ouabain 0.0348 | HEK counter2 0.0135
O=C(Nc1nnc(C(F)(F)F)s1)C1COc2ccccc2O1 (configuration not stated)	Cl transport mod -3.8 | KCC2 sec1 inactive | KCC2 bumet counter inactive | KCC2 secondary2 inactive | HEK293 Tl flux inactive | KCC2 ouabain inactive | HEK counter2 inactive
COC1=C/C(=C/c2c(N)n3cc(C)sc3nc2=O)C=CC1=O	Cl transport mod -6.56 | KCC2 sec1 0.00383 | KCC2 bumet counter -0.00151 | KCC2 secondary2 0.0171 | HEK293 Tl flux 0.00281 | KCC2 ouabain 0.00805 | HEK counter2 0.00599
O=C(Nc1ccccc1N1CCCC1)c1cc2ccccc2o1	none
COc1ccc(-c2nc(N)ncc2-c2ccccc2OC)c(O)c1	none (no result: Cl transport mod)
O=S(=O)(c1ccc(OC(F)(F)F)cc1)N1CCCC(N2CCOCC2)C1 (configuration not stated)	none (no result: Cl transport mod)
CCOC(=O)N1CCN(C(=O)CCCn2c(=S)[nH]c3ccc(Br)cc3c2=O)CC1	Cl transport mod 8.69 | KCC2 sec1 inactive | KCC2 bumet counter 0.00892 | KCC2 secondary2 inactive | HEK293 Tl flux 0.00974 | KCC2 ouabain inactive | HEK counter2 inactive
COc1ccccc1N1CCN(/N=C/C=C/c2ccccc2[N+](=O)[O-])CC1	none
COc1ccc(CNC(=O)c2csc(Cc3ccc(Cl)cc3)n2)cc1	none (no result: Cl transport mod) | KCC2 sec1 inactive | KCC2 bumet counter inconclusive | KCC2 secondary2 0.025 | HEK293 Tl flux inconclusive | KCC2 ouabain 0.015 | HEK counter2 inactive
O=c1c2sccc2[nH]c(=S)n1Cc1ccccc1	Cl transport mod 68 | KCC2 sec1 inactive | KCC2 bumet counter 0.11 | KCC2 secondary2 0.084 | HEK293 Tl flux 0.086 | KCC2 ouabain 0.094 | HEK counter2 0.079
CO[C@H]1C[C@@H]2CC[C@@H](C)[C@@](O)(O2)C(=O)C(=O)N2CCCC[C@H]2C(=O)O[C@H]([C@H](C)C[C@@H]2CC[C@@H](O)[C@H](OC)C2)CC(=O)[C@H](C)C=C(C)[C@@H](O)[C@@H](OC)C(=O)[C@H](C)C[C@H](C)C=CC=CC=C1C	none (no result: AI-2 QS modul, KCNQ1 pot, hERG protect, Mot1-301 SUMO, KCNQ1 inh) | KCC2 sec1 inactive | KCC2 bumet counter inactive | KCC2 secondary2 inactive | HEK293 Tl flux inactive | KCC2 ouabain inactive | HEK counter2 inactive
O=[N+]([O-])c1ccccc1Oc1ccc(S(=O)(=O)N2CCOCC2)cc1	none (no result: AI-2 QS modul, KCNQ1 pot, hERG protect, Cl transport mod, KCNQ1 inh)
CC(Sc1nnc(CC(=O)Nc2ccccc2F)n1C)C(=O)Nc1nccs1 (configuration not stated)	none (no result: Cl transport mod)
c1ccc(CCc2nn3c(Cc4ccccc4)nnc3s2)cc1	Cl transport mod -2.72 | KCC2 sec1 inactive | KCC2 bumet counter inactive | KCC2 secondary2 inactive | HEK293 Tl flux inactive | KCC2 ouabain 0.0177 | HEK counter2 inactive
COC(=O)C1CCN(C(=O)COC(=O)CCc2nc3ccccc3c(=O)[nH]2)CC1	Cl transport mod 4.59 (no result: Mot1-301 SUMO) | KCC2 sec1 inactive | KCC2 bumet counter inactive | KCC2 secondary2 inactive | HEK293 Tl flux inactive | KCC2 ouabain inactive | HEK counter2 inconclusive
NC(=O)c1ccc(NC(=O)CNC(c2ccccc2)c2ccccc2)cc1	none (no result: Cl transport mod)
COC(=O)c1nn(-c2ccccc2)c(=O)cc1Oc1ccccc1	none (no result: Mot1-301 SUMO)
O=C(CC1NCCNC1=O)NC1Cc2ccccc2C1 (configuration not stated)	none
CCOc1nc(-c2ccc(C)cc2)ccc1-c1noc(-c2cccnc2)n1	Cl transport mod 2.91 (no result: Mot1-301 SUMO) | KCC2 sec1 inactive | KCC2 bumet counter inactive | KCC2 secondary2 inactive | HEK293 Tl flux inactive | KCC2 ouabain inactive | HEK counter2 inactive
CC(C)c1ccc(NC(=O)c2csnn2)cc1	Cl transport mod 6.7 | KCC2 sec1 inactive | KCC2 bumet counter inactive | KCC2 secondary2 inactive | HEK293 Tl flux inactive | KCC2 ouabain inactive | HEK counter2 inactive
O=C(Cn1cnc2ccccc2c1=O)Nc1ccc2c(c1)OCCO2	none (no result: Cl transport mod)
O=C(c1ccsc1)N1CCCC(N2CCOCC2)C1 (configuration not stated)	none (no result: Cl transport mod)
CC(/C=N/n1c(-c2ccco2)n[nH]c1=S)=C\c1ccco1	Cl transport mod 4.7 | KCC2 sec1 inactive | KCC2 bumet counter 0.027 | KCC2 secondary2 inactive | HEK293 Tl flux 0.018 | KCC2 ouabain 0.028 | HEK counter2 0.02
